Assays:
[1] = system: SMAD2/3, NFATc3, ERK1/2, JNK, PKG/VASP in T2D rat hearts; format: in vivo; details: for cardiac cGMP-dependent pathway PKG/VASP (VASP phosphorylation): western blot, T2D lowered VASP phosphorylation by ≈60%
Method in brief: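 Ventricles came from diabetic rats after 6 weeks of peptide infusion (2 pmol·kg−1·min−1) or sacubitril in drinking water (18 mg·kg−1·day−1). Tissue was lysed in RIPA with protease and phosphatase inhibitors and protein assayed by Bradford. Western blots: 12% SDS-PAGE, PVDF, 5% BSA block, primaries overnight at 4°C, GAPDH reference, three blots per condition. Antibody arrays: 5 µg protein dot-blotted onto PVDF, then probed with GAPDH as internal control.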

[2] = system: ANP/cGMP concentrations in T2D rats; assay: Cardiac and plasma ANP/cGMP measurement by ELISA; format: in vivo, rat; details: for increase in cardiac cGMP levels vs. T2D: acetylated samples, T2D tended to decrease ≈50%, n = 4-6; for increase in ANP plasma concentration: non-significant for MANP, P = 0.0967
[3] = system: high-fat/streptozotocin-induced Type 2 diabetic (T2D) rats; assay: Blood glucose and physiological parameters; format: in vivo, rat; details: for food intake / urine output / water intake / body weight: T2D animals, Supplementary Figures S1 and S2; for food intake / urine output / water intake: 24 h metabolic cages; for fasting plasma glucose at Week 6: first set, untreated T2D rose further to ≈500 mg·dL−1 at Week 6
Method in brief: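 Male Wistar rats, 12 months old, 450 ± 25 g. Type 2 diabetes induced by a 60% kcal lard diet for 4 weeks, then three i.p. STZ doses of 40 mg·kg−1 (citrate, pH 4.5) on consecutive days; shams received citrate. Tail glucose was read by glucometer in conscious restrained rats after a 12-h fast. Treatment ran 6 weeks; rats were held singly in metabolic cages for 24 h before the end.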

neprilysin (NEP) = details: cited from earlier work
[4] = biological target: insulin-degrading enzyme (IDE); details: relative to ANP; cited from earlier work
mongrel dogs = mongrel dogs following peptide administration; cited from earlier work
[5] = system: myocardial fibrosis in T2D rat hearts; assay: Myocardial fibrosis histology and immunofluorescence; format: in vivo; details: first set, 2 pmol·kg−1·min−1 s.c., 6 weeks; for decrease in WGA staining (extracellular matrix): n = 5-6; for decrease in Masson's trichrome staining: n = 6
[6] = system: cultured rat cardiac fibroblasts; assay: Sircol collagen secretion assay on cell supernatants; format: cell-based; details: 100 pM, 24 h, n = 6 independent cultures
Method in brief: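 Rat ventricular fibroblasts, isolated by collagenase digestion, were adhesion-selected and cultured 5 days in DMEM with 10% FBS. They were then exposed to peptide at 100 pM for 24 h. Culture supernatants were used directly in the Sircol dye-binding assay, with pellets rinsed and dissolved in alkali reagent; collagen was read against standards. Six independent cultures were run.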

[7] = system: cultured rat cardiac fibroblasts; assay: MTT proliferation assay; format: cell-based; details: 100 pM, 24 h, n = 6 independent cultures
Method in brief: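 Ventricular fibroblasts came from normal Wistar rats by collagenase type V digestion and differential centrifugation, then were selected by 2-h adhesion in DMEM with 10% heat-inactivated FBS. On day 5 of culture, cells were exposed to peptide at 100 pM for 24 h. MTT (0.5 mg·mL−1 in Tyrode) was added for 1 h at 37°C and formazan dissolved in DMSO for absorbance reading. Six independent cultures were run.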

[8] = system: cultured rat cardiac fibroblasts; assay: Western blots of SMAD2/3 and PKG/VASP in high-glucose-treated fibroblasts; format: cell-based; details: high glucose 24 h with 100 pM peptide, western blot; for decrease in SMAD2 phosphorylation levels: n = 3; for activation of PKG/VASP pathway (VASP phosphorylation at serine 239): n = 5
Method in brief: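 Day-5 cultures of rat ventricular fibroblasts were given high glucose for 24 h, with or without peptide at 100 pM. Cells were lysed in RIPA with protease and phosphatase inhibitors, and proteins were separated by 12% SDS-PAGE and blotted to PVDF. Membranes were blocked in 5% BSA and probed overnight at 4°C, with GAPDH as housekeeper. Blots came from three or five independent cultures.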

[9] = regulated by clearance receptor (NPR-C) and peptidases; cited from earlier work
[10] = system: cardiac collagen in T2D rat hearts; format: in vivo; details: first set; Sircol assay; 2 pmol·kg−1·min−1 s.c., 6 weeks; n = 5-6
Method in brief: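 Ventricular tissue came from diabetic rats after 6 weeks of pump-delivered peptide at 2 pmol·kg−1·min−1. Tissue was homogenized in acid-pepsin and reacted with Sircol dye. Collagen-dye pellets were spun down, rinsed with acetic acid and dissolved in alkali reagent. Soluble collagen was read as absorbance at 550 nm against standards.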

[11] = first set, ELISA on ventricular tissue, 2 pmol·kg−1·min−1 s.c., 6 weeks, n = 6

Row | Molecule | increase in cardiac ANP levels vs. T2D ([2]; second set, ELISA, n = 5-7) | food intake [3] | urine output [3] | water intake [3] | body weight [3] | cardiac cGMP-dependent pathway PKG/VASP (VASP phosphorylation) ([1]; first set, n = 3) | increase in plasma ANP (mongrel dogs) | increase in plasma cGMP (mongrel dogs) | decrease in WGA staining (extracellular matrix) [5] | decrease in Masson's trichrome staining [5] | decrease in collagen secretion [6] | increase in cardiac ANP levels vs. T2D [2, 11] | increase in cardiac cGMP levels vs. T2D ([2]; first set, ELISA) | increase in ANP plasma concentration ([2]; first set, ELISA, n = 6) | decrease in fibroblast proliferation [7] | decrease in SMAD2 phosphorylation levels [8] | activation of PKG/VASP pathway (VASP phosphorylation at serine 239) [8] | fasting plasma glucose at Week 6 ([3]; T2D rats) | half-life [9] | also measured
1 | CCOC(=O)[C@H](C)C[C@@H](Cc1ccc(-c2ccccc2)cc1)NC(=O)CCC(=O)O [SACU, Sacubitril sodium] | ≈ 50% | reduced | reduced | reduced | without affecting the body weight |  |  |  |  |  |  |  |  |  |  |  |  |  |  | level of ERK1/2 phosphorylation relative to GAPDH ([1]; second set, antibody array, n = 4): decreased; metabolic profile (blood glucose) ([3]; second set, T2D rats, SACU 18 mg·kg−1·day−1 in drinking water): same metabolic profiles as their counterparts
2 | M-atrial natriuretic peptide [MANP] |  | reduced | reduced | reduced | without affecting the body weight | restored this pathway | ~1.5 fold | ~1.5 fold | ≈ 75% | ≈ 80% | ≈ 30% | ≈ 2 fold | ≈ 5 fold | ≈ 20% | ≈ 20% | ≈ 55% | ≈ 2.3 fold | remained unchanged |  | resistance to NEP degradation (neprilysin (NEP)): resistant to NEP degradation; IC50 with insulin-degrading enzyme (IDE), higher than ANP [4]: 30 fold; cardiac NFATc3 activation (phosphorylated inactivated protein levels) ([1]; first set, antibody array vs T2D controls, n = 4): significantly reduced NFATc3 activation; cardiac ERK1/2 activation (pERK/ERK) ([1]; first set, antibody array, T2D hearts, n = 4): markedly attenuated; lower SMAD3 phosphorylation levels compared with T2D animals ([1]; first set, cardiac tissue western blot, 2 pmol·kg−1·min−1 s.c., 6 weeks, n = 3): ≈ 55%
3 | atrial natriuretic peptide [ANP] | no noticeable effect | reduced | reduced | reduced | without affecting the body weight | restored this pathway | ~1.5 fold | ~1.5 fold | ≈ 50% | ≈ 50% | ≈ 30% | no noticeable effect | attenuated | no noticeable effect | ≈ 20% | ≈ 55% | ≈ 2.3 fold | remained unchanged | 3 min | plasma ANP levels ([2]; second set, ELISA, n = 5-7): no noticeable effect; increase in cardiac soluble collagen [10]: ≈ 25%
4 | brain natriuretic peptide [BNP] |  |  |  |  |  |  |  |  |  |  |  |  |  |  |  |  |  |  | 20 min | 

— publication PMC11977460 (European Heart Journal Open, 2025)
